Results from different studies.
Lines come from different studies, so protocols differ.
Cell line: HepG2
Read-out: cell growth or viability

SMILES | technique | concentration | time | measurement | result
CCOC(=O)c1ccc(N2C(N)=C(C#N)C3(C(=O)Nc4ccccc43)C(C#N)=C2O)cc1 (stereo not shown) | MTT | 100 µM | 24 h | viability | 10.7%
COc1ccc(NC(=O)c2c(Nc3ccccc3)sc(C#N)c2NC(=O)CNc2ccccc2Cl)cc1 | SRB | 0.1 µM | 48 h | viability | 95.7%
Cc1ccc2nc(-c3ccc(Cl)cc3)[nH]c2c1 | MTT |  | 48 h | IC50 | 28.9 µM
COc1ccc(NCC(=O)Nc2c(C#N)sc(Nc3ccccc3)c2C(=O)Nc2ccc(OC)cc2)cc1 | SRB | 1 nM | 48 h | viability | 97.2%
Cc1ccc2nc(-c3cccnc3)[nH]c2c1 | MTT |  | 48 h | IC50 | 68.4 µM
COc1ccc(NC(=O)c2c(Nc3ccccc3)sc(C(=O)NN=Cc3ccc(OC)c(O)c3)c2NC(C)=O)cc1 | SRB | 100 µM | 48 h | viability | 22.4%
CC(=O)Nc1cccc(-n2c(=O)n(C3CC3)c(=O)c3c(Nc4ccc(I)cc4F)n(C)c(=O)c(C)c32)c1 | resazurin | 25 nM | 72 h | viability | 42.6%
CCOC(=O)c1ccc(-n2c(-c3ccc(C)cc3)cc(-c3ccc(O)cc3)c(C#N)c2=O)cc1 | MTT | 12.5 µM | 24 h | viability | 50.4%
COc1ccc(-c2nc3ccccc3n2Cc2ccccc2)cc1OC | MTT |  |  | IC50 | 19.9 µM
CCOC(=O)c1ccc(-n2c(N)c(C#N)c(CC#N)c(C#N)c2=O)cc1 | MTT | 6.25 µM | 24 h | viability | 71.8%
Cc1ccc2nc(-c3ccco3)[nH]c2c1 | MTT |  | 48 h | IC50 | > 100 µM
COc1ccc(NC(=O)c2c(Nc3ccccc3)sc(C#N)c2NC(=O)CNc2ccc([N+](=O)[O-])cc2)cc1 | SRB | 10 nM | 48 h | viability | 86.4%
CCOC(=O)c1ccc(-n2c(C)cc(/C=C/c3ccc(OCC)cc3)c(C#N)c2=O)cc1 | MTT | 6.25 µM | 24 h | viability | 100%
